The values below come from ChEMBL document CHEMBL1144404, “Aminoimidazolylmethyluracil analogues as potent inhibitors of thymidine phosphorylase and their bioreductive nitroimidazolyl prodrugs” (J Med Chem, 2005).

A value given as a limit tells only on which side of the number the result lay.

The nature of data set [1]: Bioavailability in mouse (dose 2 mg/kg i.v.). Format: ADME, organism-based. The conditions noted are these: in vivo, iv. An outline of the steps:
(§1)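 Mice given a single dose by ip (10 mg/kg), oral (20 mg/kg) or iv (2 mg/kg) route. Blood sampled over 24 h after dosing; plasma analysed for parent compound. PK parameters (Cmax, Tmax, AUC, T1/2, F, C0, Cl, Vdss) derived from plasma concentration-time profiles.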

The nature of data set [2]: Bioavailability in mouse (dose 10 mg/kg i.p.). The conditions noted are these: in vivo, ip. Format: ADME, organism-based. An outline of the steps:
as §1

Data set [3] can be described thus: Concentration at time 0 was measured in mice after intravenous administration of 2 mg/kg. Also on record: dose 2 mg/kg, route intravenous. Type of data set: ADME, organism-based. The conditions noted are these: mouse, in vivo. In outline: as §1
Data set [4] can be described thus: Maximum plasma concentration in mice after oral administration of 20 mg/kg. Format: ADME, organism-based. Also on record: dose 20 mg/kg, route oral. Particulars: mouse. In outline:
as §1

Data set [5] is described as follows: Area under concentration-time curve for the compound was measured in mice after intraperitoneal administration of 10 mg/kg. Type of data set: ADME, organism-based. Also on record: dose 10 mg/kg, route intraperitoneal. The conditions noted are these: mouse, in vivo, ip. An outline of the steps:
as §1

The nature of data set [6]: Maximum time to attain Cmax in mice after intraperitoneal administration of 10 mg/kg. Type of data set: ADME, organism-based. Also on record: dose 10 mg/kg, route intraperitoneal. The conditions noted are these: mouse, in vivo, ip. In outline: as §1
The nature of data set [7]: Steady state volume of distribution was measured in mice after intravenous administration of 2 mg/kg. Format: ADME, organism-based. Also on record: dose 2 mg/kg, route intravenous. The conditions noted are these: mouse, in vivo, read-out: Vdss. An outline of the steps:
as §1

Data set [8] can be described thus: Bioavailability in mouse (dose 20 mg/kg p.o.). Particulars: in vivo, po. Format: ADME, organism-based. In outline: as §1
The nature of data set [9]: Clearance at time 0 was measured in mice after intravenous administration of 2 mg/kg. The conditions noted are these: mouse, in vivo. Also on record: dose 2 mg/kg, route intravenous. Type of data set: ADME, organism-based. An outline of the steps: as §1
A short description of data set [10]: Area under concentration-time curve for the compound was measured in mice after oral administration of 20 mg/kg. Type of data set: ADME, organism-based. Set-up: dose 20 mg/kg, route oral. Particulars: mouse, in vivo. An outline of the steps:
as §1

The nature of data set [11]: Area under concentration-time curve for the compound was measured in mice after intravenous administration of 2 mg/kg. Type of data set: ADME, organism-based. Also on record: dose 2 mg/kg, route intravenous. The conditions noted are these: mouse, in vivo. In outline: as §1
Data set [12] is described as follows: Maximum plasma concentration in mice after intraperitoneal administration of 10 mg/kg. Type of data set: ADME, organism-based. Also on record: dose 10 mg/kg, route intraperitoneal. Particulars: mouse, ip. An outline of the steps: as §1
Data set [13] in a line: Half-life was measured in mice after oral administration of 20 mg/kg. Set-up: dose 20 mg/kg, route oral. The conditions noted are these: mouse, in vivo. Type of data set: ADME, organism-based. In outline:
as §1

Data set [14] is described as follows: Half-life was measured in mice after intraperitoneal administration of 10 mg/kg. Particulars: mouse, in vivo, ip. Also on record: dose 10 mg/kg, route intraperitoneal. Format: ADME, organism-based. In outline: as §1
Data set [15] can be described thus: Half-life was measured in mice after intravenous administration of 2 mg/kg. Type of data set: ADME, organism-based. Set-up: dose 2 mg/kg, route intravenous. Particulars: mouse, in vivo. An outline of the steps:
as §1

Data set [16] can be described thus: Maximum time to attain Cmax in mice after oral administration of 20 mg/kg. Format: ADME, organism-based. Set-up: dose 20 mg/kg, route oral. Particulars: mouse, in vivo. An outline of the steps: as §1
The target in data set [17] is Thymidine phosphorylase (Escherichia coli K-12, UniProt P07650). Nature of the data set: Inhibitory concentration against thymidine phosphorylase of Escherichia coli.
Chain of Thymidine phosphorylase (Escherichia coli K-12, UniProt P07650) (P07650 whole entry): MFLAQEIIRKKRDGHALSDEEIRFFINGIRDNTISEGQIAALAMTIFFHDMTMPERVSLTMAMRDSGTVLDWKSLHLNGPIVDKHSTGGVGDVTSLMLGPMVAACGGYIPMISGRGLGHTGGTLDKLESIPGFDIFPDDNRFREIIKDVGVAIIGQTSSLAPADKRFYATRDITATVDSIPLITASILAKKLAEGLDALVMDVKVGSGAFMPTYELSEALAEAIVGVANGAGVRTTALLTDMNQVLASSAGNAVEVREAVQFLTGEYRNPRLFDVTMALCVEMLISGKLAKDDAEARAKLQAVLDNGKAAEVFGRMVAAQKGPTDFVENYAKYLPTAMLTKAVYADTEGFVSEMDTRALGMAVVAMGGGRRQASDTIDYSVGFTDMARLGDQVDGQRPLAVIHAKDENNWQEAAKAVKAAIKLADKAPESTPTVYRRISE
For data set [18], the target named is T1, Thymidine phosphorylase (Homo sapiens, UniProt P19971).
T1 sequence (P19971 whole entry): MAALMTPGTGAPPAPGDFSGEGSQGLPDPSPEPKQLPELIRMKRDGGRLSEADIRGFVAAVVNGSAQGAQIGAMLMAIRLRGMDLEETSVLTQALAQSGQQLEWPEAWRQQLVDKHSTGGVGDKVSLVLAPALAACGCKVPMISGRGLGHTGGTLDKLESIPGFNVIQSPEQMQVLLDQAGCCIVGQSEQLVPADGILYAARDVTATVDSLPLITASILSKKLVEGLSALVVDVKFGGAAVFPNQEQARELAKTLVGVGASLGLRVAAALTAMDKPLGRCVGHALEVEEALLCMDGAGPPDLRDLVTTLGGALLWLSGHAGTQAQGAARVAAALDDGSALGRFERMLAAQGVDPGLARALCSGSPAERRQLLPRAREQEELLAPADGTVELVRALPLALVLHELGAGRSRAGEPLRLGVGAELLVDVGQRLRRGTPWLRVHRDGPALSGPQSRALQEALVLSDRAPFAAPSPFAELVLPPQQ
Nature of the data set: Inhibitory concentration against human thymidine phosphorylase.

Data set [19] can be described thus: Maximum concentration was measured in mice after intraperitoneal administration of 10 mg/kg. Format: ADME, organism-based. Also on record: dose 10 mg/kg, route intraperitoneal. The conditions noted are these: mouse, in vivo, ip. An outline of the steps: as §1

As for `Nc1[nH]cc[n+]1Cc1[nH]c(=O)[nH]c(=O)c1Br`, the F result in data set [1] was “Not Active”. Moreover, the bioavailability in data set [2] came to 103%; in data set [8], 33%. For the same molecule, the C0 in [3] amounted to 3750 ng/mL. Besides, the Cmax in [4] is 350 ng/mL; in data set [12], 5080 ng/mL. Further, the AUC worked out at 1.505 µg/h/mL in data set [5], 0.968 µg/h/mL in data set [10] and 0.292 µg/h/mL in [11]. Also, the time to peak (Tmax) in data set [6] is 5 min; in data set [16], 60 min. Besides, the Vd in [7] came to 1.3 L/kg. The molecule also had a clearance in [9] greater than 72 mL/min/kg. Further, the figures for the half-life in data set [13], in data set [14] and in data set [15] were 132 min, 60 min and 12 min, respectively.

For the molecule `O=[N+]([O-])c1cn(Cc2cc(O)nc(O)n2)cn1`, the IC50 on Thymidine phosphorylase [17] is 13.8 µM; at Thymidine phosphorylase [18], 500 µM.

On to `Nc1c[n+](Cc2nc(O)nc(O)c2Cl)c[nH]1`, for which the IC50 at Thymidine phosphorylase [17] is 7.3 µM.

On to `Cl.N=C1CCCN1Cc1[nH]c(=O)[nH]c(=O)c1Cl` [TIPIRACIL HYDROCHLORIDE], for which the F entry in data set [1] was “Not Active”. For the same molecule, the Cmax in data set [19] was 4450 ng/mL; in data set [4] it was 391 ng/mL. The bioavailability is greater than 100% in data set [2] and 52% in data set [8]. This molecule came in with a C0 in data set [3] of 942 ng/mL. Moreover, the AUC in [5] turned out to be 1.658 µg/h/mL; in [10], 0.99 µg/h/mL; in data set [11], 0.19 µg/h/mL. Further, the Tmax in [6] amounted to 4.98 min; in data set [16] it was 60 min. For the same molecule, the Vd in data set [7] is 2.1 L/kg. Also, in data set [9], the clearance is greater than 72 mL/min/kg. Also, the half-life in [13] is 102 min; in data set [14] it was 48 min; in data set [15], 6 min.

For `Nc1c[n+](Cc2cc(O)nc(O)n2)c[nH]1`, the IC50 against Thymidine phosphorylase [17] is 101 µM; at Thymidine phosphorylase [18], 143 µM.

Regarding `O=c1[nH]c(Cn2cnc([N+](=O)[O-])c2)c(Br)c(=O)[nH]1`, the IC50 against Thymidine phosphorylase [17] turned out to be 6.6 µM; against Thymidine phosphorylase [18], 181 µM.

In the case of `Nc1c[n+](Cc2nc(O)nc(O)c2Br)c[nH]1`, half-maximal inhibition at Thymidine phosphorylase [17] (IC50) required 6.5 µM.

With `O=c1[nH]c(Cn2cnc([N+](=O)[O-])c2)c(Cl)c(=O)[nH]1`, the results for the IC50 against Thymidine phosphorylase [17] and against Thymidine phosphorylase [18] were 7 µM and 200 µM, respectively.

As a reminder, the Cmax is the peak of the concentration-time curve. Broadly, the Tmax is the time at which the peak concentration occurs. In general, clearance refers to the volume of plasma or blood freed of the substance per unit of time. Low readings indicate inefficient removal, high ones efficient removal. A word on the half-life: it is the time needed for the level to fall by half in the phase considered. Read a high half-life as slow loss. A word on the IC50: it is the concentration needed to halve the response being measured.
